In ChEMBL document CHEMBL1914423, “New imidazo[2,1-b]thiazole derivatives: synthesis, in vitro anticancer evaluation, and in silico studies” (Eur J Med Chem, 2011):

What was measured:
Format in all cases: functional
HL-60(TB) = experiment: Anticancer activity against human HL-60(TB) cells assessed as cell growth at 10^-5 M after 48 hrs by SRB assay; conditions: HL-60, 48 h, read-out: Activity
In short: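 NCI-60 single-dose screen. Cells in RPMI 1640 with 5% FBS and 2 mM L-glutamine were plated at 5000–40,000 cells/well and preincubated 24 h at 37 °C before one compound concentration. Time-zero plates were TCA-fixed at drug addition. For suspension cells, settled cells were fixed with cold TCA, then SRB-stained and read at 515 nm. Percent growth was calculated from time-zero, control and treated absorbances.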

MOLT-4 = experiment: Anticancer activity against human MOLT4 cells assessed as cell growth at 10^-5 M after 48 hrs by SRB assay; conditions: MOLT-4, 48 h, read-out: Activity
A549 = experiment: Anticancer activity against human A549 cells assessed as cell growth at 10^-5 M after 48 hrs by SRB assay; conditions: A549, 48 h, read-out: Activity
In short: (§1)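 NCI-60 single-dose screen at one concentration. Cells grown in RPMI 1640 with 5% FBS and 2 mM L-glutamine, plated at 5000–40,000 cells/well, and pre-incubated 24 h at 37 °C in 5% CO2 before DMSO-dissolved drug was added. Cells fixed with TCA, SRB-stained, absorbance read at 515 nm. Percent growth calculated against time-zero and untreated control plates.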

EKVX = experiment: Anticancer activity against human EKVX cells assessed as cell growth at 10^-5 M after 48 hrs by SRB assay; conditions: read-out: Activity; in short: as §1
HOP-62 = experiment: Anticancer activity against human HOP62 cells assessed as cell growth at 10^-5 M after 48 hrs by SRB assay; conditions: HOP-62, 48 h, read-out: Activity; in short: as §1
NCI-H23 = experiment: Anticancer activity against human NCI-H23 cells assessed as cell growth at 10^-5 M after 48 hrs by SRB assay; conditions: NCI-H23, 48 h, read-out: Activity
NCI-H460 = experiment: Anticancer activity against human NCI-H460 cells assessed as cell growth at 10^-5 M after 48 hrs by SRB assay; conditions: NCI-H460, 48 h, read-out: Activity
NCI-H522 = experiment: Anticancer activity against human NCI-H522 cells assessed as cell growth at 10^-5 M after 48 hrs by SRB assay; conditions: NCI-H522, 48 h, read-out: Activity
COLO 205 = experiment: Anticancer activity against human COLO205 cells assessed as cell growth at 10^-5 M after 48 hrs by SRB assay; conditions: COLO 205, 48 h, read-out: Activity; in short: as §1
HCC 2998 = experiment: Anticancer activity against human HCC2998 cells assessed as cell growth at 10^-5 M after 48 hrs by SRB assay; conditions: HCC 2998, 48 h, read-out: Activity; in short: as §1
HCT-116 = experiment: Anticancer activity against human HCT116 cells assessed as cell growth at 10^-5 M after 48 hrs by SRB assay; conditions: HCT-116, 48 h, read-out: Activity; in short: as §1
SF-539 = experiment: Anticancer activity against human SF539 cells assessed as cell growth at 10^-5 M after 48 hrs by SRB assay; conditions: SF-539, 48 h, read-out: Activity
SNB-75 = experiment: Anticancer activity against human SNB75 cells assessed as cell growth at 10^-5 M after 48 hrs by SRB assay; conditions: SNB-75, 48 h, read-out: Activity
In short: (§2)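 NCI-60 single-dose screen: cells in RPMI 1640 with 5% FBS and 2 mM L-glutamine, plated at 5000–40,000 cells/well by doubling time, and preincubated 24 h at 37 °C. Compound given at one concentration from DMSO stock. Cells TCA-fixed and SRB-stained, absorbance at 515 nm. Percent growth relative to time-zero and untreated controls; inhibition % = 100 − growth %.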

U-251 = experiment: Anticancer activity against human U251 cells assessed as cell growth at 10^-5 M after 48 hrs by SRB assay; conditions: U-251, 48 h, read-out: Activity; in short: as §2
LOX IMVI = experiment: Anticancer activity against human LOXIMVI cells assessed as cell growth at 10^-5 M after 48 hrs by SRB assay; conditions: read-out: Activity; in short: as §1
M14 = experiment: Anticancer activity against human M14 cells assessed as cell growth at 10^-5 M after 48 hrs by SRB assay; conditions: M14, 48 h, read-out: Activity; in short: as §1
SK-MEL-28 = experiment: Anticancer activity against human SK-MEL-28 cells assessed as cell growth at 10^-5 M after 48 hrs by SRB assay; conditions: SK-MEL-28, 48 h, read-out: Activity
UACC-62 = experiment: Anticancer activity against human UACC62 cells assessed as cell growth at 10^-5 M after 48 hrs by SRB assay; conditions: UACC-62, 48 h, read-out: Activity; in short: as §2
OVCAR-3 = experiment: Anticancer activity against human OVCAR3 cells assessed as cell growth at 10^-5 M after 48 hrs by SRB assay; conditions: OVCAR-3, 48 h, read-out: Activity
OVCAR-4 = experiment: Anticancer activity against human OVCAR4 cells assessed as cell growth at 10^-5 M after 48 hrs by SRB assay; conditions: OVCAR-4, 48 h, read-out: Activity
ACHN = experiment: Anticancer activity against human ACHN cells assessed as cell growth at 10^-5 M after 48 hrs by SRB assay; conditions: read-out: Activity; in short: as §1
RXF 393 = experiment: Anticancer activity against human RXF393 cells assessed as cell growth at 10^-5 M after 48 hrs by SRB assay; conditions: RXF 393, 48 h, read-out: Activity
SN12C = experiment: Anticancer activity against human SN12C cells assessed as cell growth at 10^-5 M after 48 hrs by SRB assay; conditions: read-out: Activity
DU-145 = experiment: Anticancer activity against human DU145 cells assessed as cell growth at 10^-5 M after 48 hrs by SRB assay; conditions: DU-145, 48 h, read-out: Activity; in short: as §1
MDA-MB-231 = experiment: Anticancer activity against human MDA-MB-231 cells assessed as cell growth at 10^-5 M after 48 hrs by SRB assay; conditions: MDA-MB-231, 48 h, read-out: Activity; in short: as §1
BT-549 = experiment: Anticancer activity against human BT549 cells assessed as cell growth at 10^-5 M after 48 hrs by SRB assay; conditions: BT-549, 48 h, read-out: Activity; in short: as §1
MDA-MB-468 = experiment: Anticancer activity against human MDA-MB-468 cells assessed as cell growth at 10^-5 M after 48 hrs by SRB assay; conditions: MDA-MB-468, 48 h, read-out: Activity

| Structure (SMILES) | growth at 10 µM (HL-60(TB)) [%] | growth at 10 µM (MOLT-4) [%] | growth at 10 µM (A549) [%] | growth at 10 µM (EKVX) [%] | growth at 10 µM (HOP-62) [%] | growth at 10 µM (NCI-H23) [%] | growth at 10 µM (NCI-H460) [%] | growth at 10 µM (NCI-H522) [%] | growth at 10 µM (COLO 205) [%] | growth at 10 µM (HCC 2998) [%] | growth at 10 µM (HCT-116) [%] | growth at 10 µM (SF-539) [%] | growth at 10 µM (SNB-75) [%] | growth at 10 µM (U-251) [%] | growth at 10 µM (LOX IMVI) [%] | growth at 10 µM (M14) [%] | growth at 10 µM (SK-MEL-28) [%] | growth at 10 µM (UACC-62) [%] | growth at 10 µM (OVCAR-3) [%] | growth at 10 µM (OVCAR-4) [%] | also measured |
| --- | --- | --- | --- | --- | --- | --- | --- | --- | --- | --- | --- | --- | --- | --- | --- | --- | --- | --- | --- | --- | --- |
| COc1cccc(-c2nc3sccn3c2-c2ccnc(NCCNC(=O)Nc3ccccc3)n2)c1 | 122 | 74.9 | 101 | 113 | 129 | 111 | 115 | 82.7 | 100 | 113 | 52.9 | 43.8 | 90.8 | 108 | 102 | 99.1 | 108 | 86 | 109 | 106 | growth at 10 µM (ACHN): 95.5%; growth at 10 µM (RXF 393): 107%; growth at 10 µM (SN12C): 65.6%; growth at 10 µM (DU-145): 102%; growth at 10 µM (MDA-MB-231): 103%; growth at 10 µM (BT-549): 96%; growth at 10 µM (MDA-MB-468): 101% |
| O=C(NCCNc1nccc(-c2c(-c3cccc(O)c3)nc3sccn23)n1)Nc1ccccc1 | 95.1 | 65.5 | 90.7 | 118 | 150 | 114 | 102 | 57 | 69.3 | 94.7 | 67.5 | 62.4 | 71.6 | 108 | 79.6 | 24 | 57.4 | 24.6 | 112 | 123 | growth at 10 µM (ACHN): 85.3%; growth at 10 µM (RXF 393): 86.3%; growth at 10 µM (SN12C): 64.3%; growth at 10 µM (DU-145): 110%; growth at 10 µM (MDA-MB-231): 85.9%; growth at 10 µM (BT-549): 96.2%; growth at 10 µM (MDA-MB-468): 51.1% |
| O=C(NCCNc1nccc(-c2c(-c3cccc(O)c3)nc3sccn23)n1)Nc1cc(C(F)(F)F)cc(C(F)(F)F)c1 | 97.3 | 60.2 | 57.7 | 52.2 | 118 | 90.9 | 51.8 | 69.5 | 45.1 | 65.5 | 66.3 | 96.5 | 66.1 | 77 | 60.6 | 21.4 | 68.8 | 54.4 | 82.2 | 121 | growth at 10 µM (ACHN): 65.9%; growth at 10 µM (RXF 393): 41.4%; growth at 10 µM (SN12C): 82.8%; growth at 10 µM (DU-145): 97.1%; growth at 10 µM (MDA-MB-231): 41.4%; growth at 10 µM (BT-549): 87.6%; growth at 10 µM (MDA-MB-468): 57.8% |
| COc1cccc(-c2nc3sccn3c2-c2ccnc(NCCNC(=O)c3ccccc3)n2)c1 | 94.2 | 53.4 | 75.3 | 106 | 111 | 87.3 | 84.9 | 61.8 | 51.8 | 114 | 81.8 | 97.7 | 92.6 | 102 | 54.8 | 40.1 | 64.2 | 24.6 | 89.2 | 109 | growth at 10 µM (ACHN): 65.8%; growth at 10 µM (RXF 393): 86.3%; growth at 10 µM (SN12C): 84.3%; growth at 10 µM (DU-145): 100%; growth at 10 µM (MDA-MB-231): 83.5%; growth at 10 µM (BT-549): 85.1%; growth at 10 µM (MDA-MB-468): 79.4% |
| COc1cccc(-c2nc3sccn3c2-c2ccnc(NCCNC(=O)c3ccccc3O)n2)c1 | 99.5 | 59.1 | 82.5 | 98.9 | 114 | 93.4 | 92.1 | 61.7 | 107 | 113 | 69.7 | 98 | 103 | 103 | 68.5 | 46.9 | 77.1 | 36.8 | 75 | 116 | growth at 10 µM (ACHN): 62%; growth at 10 µM (RXF 393): 78.9%; growth at 10 µM (SN12C): 86%; growth at 10 µM (DU-145): 94.5%; growth at 10 µM (MDA-MB-231): 89.4%; growth at 10 µM (BT-549): 81.6%; growth at 10 µM (MDA-MB-468): 102% |
| COc1cccc(-c2nc3sccn3c2-c2ccnc(NCCNC(=O)c3cccc(C(F)(F)F)c3)n2)c1 | 83.6 | 48 | 56 | 76.2 | 99.5 | 70.7 | 74.3 | 48.8 | 46.1 | 87.1 | 56.9 | 88.3 | 85.3 | 74.5 | 54.7 | 46.5 | 75.9 | 30.1 | 76 | 89 | growth at 10 µM (ACHN): 49.5%; growth at 10 µM (RXF 393): 60.5%; growth at 10 µM (SN12C): 65.2%; growth at 10 µM (DU-145): 67.7%; growth at 10 µM (MDA-MB-231): 77.6%; growth at 10 µM (BT-549): 78.1%; growth at 10 µM (MDA-MB-468): 71.1% |
| COc1cccc(-c2nc3sccn3c2-c2ccnc(NCCNC(=O)c3cc(C(F)(F)F)cc(C(F)(F)F)c3)n2)c1 | 131 | 67.6 | 81.2 | 84.4 | 109 | 102 | 92.2 | 78.4 | 93.4 | 90.2 | 69.1 | 88.3 | 75.8 | 92 | 92.5 | 79.3 | 97.6 | 70.3 | 90.9 | 103 | growth at 10 µM (ACHN): 88.2%; growth at 10 µM (RXF 393): 51.2%; growth at 10 µM (SN12C): 90.8%; growth at 10 µM (DU-145): 94.4%; growth at 10 µM (MDA-MB-231): 82.9%; growth at 10 µM (BT-549): 86.2%; growth at 10 µM (MDA-MB-468): 95.6% |
